Key:
Assay type in all cases: functional
SNB-75 = test: Cell cycle arrest in human SNB75 cells assessed as accumulation in S phase at 2 uM incubated for 24 hrs by propidium iodide based flow cytometry (reference value: 33.92 %)
Procedure, shortened: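 SNB-75 cells were exposed to 2 µM for 24 h at 37 °C, 5% CO2, then washed with PBS and fixed in 70% ethanol on ice for 15 min. They were stained 1 h at room temperature with 50 µg/mL propidium iodide, 0.1 mg/mL RNase A and 0.05% Triton X-100. DNA content was read by flow cytometry to give the % of cells in pre-G1, G0/G1, S and G2/M.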

SW-620 [1] = test: Growth inhibition of human SW620 cells incubated for 48 hrs by sulforhodamine B assay; settings: SW-620, 48 h
Procedure, shortened: (§1)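 NCI-60 five-dose SRB assay. Cells were exposed for 48 h to tenfold dilutions of 0.01, 0.1, 1, 10 and 100 µM, in RPMI 1640 with 5% FBS. Plates fixed with TCA at the time of drug addition served as the time-zero reference. GI50 is the concentration giving a 50% reduction in net growth. TGI is total growth inhibition. LC50 is a net 50% loss of the initial cells.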

RXF 393 [2] = test: Growth inhibition of human RXF393 cells assessed as cell viability at 0.1 uM incubated for 48 hrs by sulforhodamine B assay; settings: RXF 393, 48 h, read-out: Activity
OVCAR-8 = test: Growth inhibition of human OVCAR8 cells incubated for 48 hrs by sulforhodamine B assay; settings: OVCAR-8, 48 h; procedure, shortened: as §1
SW-620 [3] = test: Growth inhibition of human SW620 cells assessed as cell viability at 100 uM incubated for 48 hrs by sulforhodamine B assay; settings: SW-620, 48 h, read-out: Activity
SK-MEL-2 = test: Growth inhibition of human SK-MEL-2 cells assessed as cell viability at 100 uM incubated for 48 hrs by sulforhodamine B assay; settings: SK-MEL-2, 48 h, read-out: Activity
HCT-15 = test: Growth inhibition of human HCT15 cells assessed as cell viability at 100 uM incubated for 48 hrs by sulforhodamine B assay; settings: HCT-15, 48 h, read-out: Activity
SN12C = test: Growth inhibition of human SN12C cells assessed as cell viability at 0.001 uM incubated for 48 hrs by sulforhodamine B assay relative to control; settings: read-out: Activity
Hs-578T = test: Growth inhibition of human Hs 578T cells assessed as cell viability at 0.1 uM incubated for 48 hrs by sulforhodamine B assay; settings: read-out: Activity
K562 = test: Growth inhibition of human K562 cells assessed as cell viability at 100 uM incubated for 48 hrs by sulforhodamine B assay; settings: K562, 48 h, read-out: Activity
MDA-MB-435 = test: Growth inhibition of human MDA-MB-435 cells assessed as cell viability at 100 uM incubated for 48 hrs by sulforhodamine B assay; settings: MDA-MB-435, 48 h, read-out: Activity
SK-OV-3 = test: Growth inhibition of human SKOV3 cells assessed as cell viability at 1 uM incubated for 48 hrs by sulforhodamine B assay; settings: SK-OV-3, 48 h, read-out: Activity
BT-549 = test: Growth inhibition of human BT549 cells assessed as cell viability at 0.001 uM incubated for 48 hrs by sulforhodamine B assay relative to control; settings: BT-549, 48 h, read-out: Activity
T47D = test: Growth inhibition of human T47D cells assessed as cell viability at 1 uM incubated for 48 hrs by sulforhodamine B assay; settings: read-out: Activity
UACC-257 = test: Growth inhibition of human UACC257 cells assessed as cell viability at 100 uM incubated for 48 hrs by sulforhodamine B assay; settings: UACC-257, 48 h, read-out: Activity
IGROV-1 = test: Growth inhibition of human IGROV1 cells assessed as cell viability at 0.001 uM incubated for 48 hrs by sulforhodamine B assay relative to control; settings: IGROV-1, 48 h, read-out: Activity
A549 = test: Growth inhibition of human A549/ATCC cells assessed as cell viability at 0.1 uM incubated for 48 hrs by sulforhodamine B assay; settings: A549, 48 h, read-out: Activity
Procedure, shortened: (§2)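 NCI-60 five-dose mode: five tenfold dilutions (0.01, 0.1, 1, 10, 100 µM) are applied for 48 h to cells in RPMI 1640 with 5% FBS at 37 °C. Endpoint is TCA fixation with sulforhodamine B read at 515 nm. % growth comes from the 0 h and control absorbances. GI50 is the concentration giving a 50% reduction in net cell growth.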

COLO 205 = test: Growth inhibition of human COLO205 cells incubated for 48 hrs by sulforhodamine B assay; settings: COLO 205, 48 h; procedure, shortened: as §2
NCI-H460 = test: Growth inhibition of human NCI-H460 cells assessed as cell viability at 0.001 uM incubated for 48 hrs by sulforhodamine B assay relative to control; settings: NCI-H460, 48 h, read-out: Activity
CAKI-1 = test: Growth inhibition of human Caki1 cells assessed as cell viability at 1 uM incubated for 48 hrs by sulforhodamine B assay; settings: CAKI-1, 48 h, read-out: Activity
MDA-MB-468 = test: Growth inhibition of human MDA-MB-468 cells incubated for 48 hrs by sulforhodamine B assay; settings: MDA-MB-468, 48 h
Procedure, shortened: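 NCI-60 five-dose SRB assay in RPMI 1640 with 5% FBS, 37 °C, 5% CO2. Compound given at five tenfold dilutions, 0.01–100 µM, for 48 h. Adherent cells fixed with TCA, suspension cells with 16% final TCA. Bound SRB read at 515 nm and growth calculated against time-zero and untreated controls. GI50 taken from dose–response curves as the concentration giving a 50% decrease in net cell growth.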

RXF 393 [4] = test: Growth inhibition of human RXF393 cells incubated for 48 hrs by sulforhodamine B assay; settings: RXF 393, 48 h; procedure, shortened: as §1
TK-10 = test: Growth inhibition of human TK10 cells assessed as cell viability at 100 uM incubated for 48 hrs by sulforhodamine B assay; settings: TK-10, 48 h, read-out: Activity
[5] = read-out: LC50 (the source's name)
[6] = read-out: pLC50 (the source's name) (converted)

`CC1=C(C(=O)OCc2ccccc2)C(c2ccc3c(c2)OCO3)n2c(nc3ccccc32)N1` (racemic) gave an Activity (SNB-75) of 27.89%, a GI50 (SW-620 [1]; read-out: GI50) of 0.39 µM and an LC50 (concentration causing 50% net loss of initial cells) (SW-620 [1]; read-out: LC50) greater than 100 µM. The TGI (SW-620 [1]; read-out: TGI) was greater than 100 µM, the GI50 (SW-620 [1]; read-out: pGI50 (converted)) was 0.389 µM and the LC50 (concentration causing 50% net loss of initial cells) (SW-620 [1]; read-out: pLC50 (converted)) was greater than 100 µM. The TGI (SW-620 [1]; read-out: pTGI) was greater than 100 µM, the viability at 0.1 µM (RXF 393 [2]) was 90% and the GI50 (OVCAR-8; read-out: GI50) was 0.63 µM. It also gave a CC50 (OVCAR-8; [5]) greater than 100 µM, a TGI (OVCAR-8; read-out: TGI) greater than 100 µM and a GI50 (OVCAR-8; read-out: pGI50 (converted)) of 0.631 µM. It also gave a CC50 (OVCAR-8; [6]) greater than 100 µM, a TGI (OVCAR-8; read-out: pTGI) greater than 100 µM and a viability at 100 µM (SW-620 [3]) of 6%. The viability at 100 µM (SK-MEL-2) was 37%, the viability at 100 µM (HCT-15) was 19% and the viability at 0.001 µM (SN12C) was 89%. It also gave a viability at 0.1 µM (Hs-578T) of 88%, a viability at 100 µM (K562) of 26% and a viability at 100 µM (MDA-MB-435) of -7%. For the same compound, the viability at 1 µM (SK-OV-3) was 27%, the viability at 0.001 µM (BT-549) was 95% and the viability at 1 µM (T47D) was 30%. For the same compound, the viability at 100 µM (UACC-257) was 46%, the viability at 0.001 µM (IGROV-1) was 92% and the viability at 0.1 µM (A549) was 99%. The GI50 (COLO 205; read-out: GI50) was 0.5 µM, the LC50 (COLO 205; read-out: LC50) was greater than 100 µM and the TGI (COLO 205; read-out: TGI) was greater than 100 µM. It also gave a GI50 (COLO 205; read-out: pGI50 (converted)) of 0.501 µM, an LC50 (COLO 205; read-out: pLC50 (converted)) greater than 100 µM and a TGI (COLO 205; read-out: pTGI) greater than 100 µM. It also gave a viability at 0.001 µM (NCI-H460) of 98%, a viability at 1 µM (CAKI-1) of 20% and a GI50 (MDA-MB-468; read-out: GI50) of 0.27 µM. It also gave a CC50 (MDA-MB-468; [5]) greater than 100 µM, a TGI (MDA-MB-468; read-out: TGI) greater than 100 µM and a GI50 (MDA-MB-468; read-out: pGI50 (converted)) of 0.269 µM. It also gave a CC50 (MDA-MB-468; [6]) greater than 100 µM, a TGI (MDA-MB-468; read-out: pTGI) greater than 100 µM and a GI50 (RXF 393 [4]; read-out: GI50) of 0.31 µM. The CC50 (RXF 393 [4]; [5]) was greater than 100 µM, the TGI (RXF 393 [4]; read-out: TGI) was greater than 100 µM and the GI50 (RXF 393 [4]; read-out: pGI50 (converted)) was 0.302 µM. The CC50 (RXF 393 [4]; [6]) was greater than 100 µM, the TGI (RXF 393 [4]; read-out: pTGI) was greater than 100 µM and the viability at 100 µM (TK-10) was 68%.
